Results taken from PubChem BioAssay AID688 (PCMD, 2007).
The whole screen tested about 27,000 compounds, of which about 250 (0.93%) were called active.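 The calls were made as follows: active = mutant luminescence inhibited past about 50% while wild type luminescence and mutant growth stay under set limits (limit read from the data); inconclusive = mutant versus wild type luminescence inhibition gap past a set limit; inactive = the rest.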 The list comes from a sample in which actives are over-represented; it also holds similar structures and randomly drawn compounds.

Assay: mutant yeast GCN4 reporter luminescence inhibitors – S. cerevisiae, eIF2B-epsilon R284H, Beta-Glo luminescence, primary screen (AID 688)
Settings: GCN4-lacZ luminescence; growth inhibition: measured here: mutant yeast growth, toxicity, concentration not given here; inhibition: stronger effect = higher value, screened at 25 µM (by protocol)
In short: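 Material – yeast eIF2B-epsilon R284H mutant carrying GCN4–beta-galactosidase fusion · Medium – YPD yeast growth medium · Compound – one concentration, 25 µM, 0.25% DMSO · Times – 16 h at 30 °C exposure · Signal – Beta-Glo luminescence plus absorbance at 595 nm · Read-out – % inhibition of reporter signal and growth versus controls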

For `Cc1nc2c(c(=O)n1Cc1ccco1)c1nc3ccccc3nc1n2Cc1ccccc1`, which inhibition is on record?
Its inhibition is 16.6% (inactive).

With `CCCCCCNCCn1cnc2c(N)ncnc21` as the compound, how does the inhibition read?
Its inhibition is 37.2% (inactive).

For `CCCc1nc2c3cnn(-c4cccc(Cl)c4)c3ncn2n1`, which inhibition is on record?
Its inhibition is 17.9% (inactive).

For `C/C=C/C(=O)OCC(=O)Nc1ccc(F)cc1Cl`, which growth inhibition is on record?
The growth inhibition was -4.76%.

What about the inhibition of the same compound?
The inhibition was 19.8% (inactive).

With `CCN(CC(=O)Nc1ccccc1OC)C(=O)Cn1cnc2ccccc2c1=O` as the compound, how does the growth inhibition read?
Its growth inhibition is -14.3%.

What about the inhibition of the same compound?
Its inhibition is 6.69% (inactive).

For `CCOC(=O)c1cnc(SCC(=O)NCc2ccco2)nc1N`, which growth inhibition is on record?
The growth inhibition was 5.17%.

What about the inhibition of the same compound?
The inhibition was -10.3% (inactive).

With `Oc1ccc2ccc3cccc[n+]3c2c1` as the compound, how does the growth inhibition read?
The growth inhibition was -4.35%.

And the inhibition?
The inhibition was 53.1% (active).

For `CCOc1ccc(S(=O)(=O)NCC2CCCO2)cc1` (stereo unspecified), which growth inhibition is on record?
The growth inhibition was 5.88%.

And the inhibition?
Its inhibition is 10.3% (inactive).

Which growth inhibition does the source give for `Cn1c(Cc2cccc3ccccc23)nnc1SCC(=O)N1CCN(c2cccc(Cl)c2)CC1` here?
The growth inhibition was 2.78%.

And the inhibition?
The inhibition was 15.8% (inactive).

With `O=C(Nc1nncs1)c1cccc(S(=O)(=O)N2CCCCC2)c1` as the compound, how does the growth inhibition read?
The growth inhibition was -27.3%.

And the inhibition?
The inhibition was -2.85% (inactive).

Which results are given for `CCCc1nc(-c2ccccc2O)n(-c2ccccc2)n1`?
growth inhibition: 25.8%; inhibition: 52.9% (active)

What does the source list for `CCCCNC(=O)C1CCCNC1=O` (stereo unspecified)?
growth inhibition: 26.5%; inhibition: 22.2% (inactive)

For `Cc1cc(NC(=O)CCC2COc3ccccc3O2)no1` (stereo unspecified), which inhibition is on record?
The inhibition was -23.3% (inactive).

With `O=P(O)(CP(=O)(c1ccccc1)c1ccccc1)c1ccccc1` as the compound, how does the growth inhibition read?
The growth inhibition was 3.57%.

And the inhibition?
Its inhibition is -14.4% (inactive).

Which results are given for `COCc1nnc(NC(=O)CS(=O)(=O)Cc2ccccc2)s1`?
growth inhibition: -13.8%; inhibition: 8.87% (inactive)

With `CCOc1ccc(NC(=O)CN2CCN(CC(=O)Nc3ccc(OC)cc3)CC2)cc1` as the compound, how does the growth inhibition read?
The growth inhibition was 9.09%.

And the inhibition?
Its inhibition is -13.6% (inactive).

Which growth inhibition does the source give for `c1ccc(CCc2nc(-c3ccncc3)no2)cc1` here?
Its growth inhibition is 15.2%.

And the inhibition?
Its inhibition is 50.4% (active).

For `COCCNS(=O)(=O)c1cc(Br)ccc1OC`, which growth inhibition is on record?
The growth inhibition was 9.09%.

What about the inhibition of the same compound?
Its inhibition is 18.4% (inactive).

Which growth inhibition does the source give for `CCOC(=O)c1sc(C)c2c1NC(C)(c1cccc3ccccc13)NC2=O` (stereo unspecified) here?
The growth inhibition was 2.7%.

And the inhibition?
The inhibition was -8.97% (inactive).

With `CCOC(=O)c1cnc(SC)nc1Sc1ccc(Cl)cc1Cl` as the compound, how does the growth inhibition read?
Its growth inhibition is 5%.

And the inhibition?
The inhibition was 22.2% (inactive).

For `Cc1nn(C(C)CC(=O)O)c(C)c1C` (stereo unspecified), which inhibition is on record?
The inhibition was 18.6% (inactive).

With `O=C(CN1C(=O)CC(c2ccccc2)=Nc2ccccc21)NC1CCCCC1` as the compound, how does the growth inhibition read?
Its growth inhibition is -28.6%.

What about the inhibition of the same compound?
Its inhibition is 18.7% (inactive).

For `CC1(C)CC(=O)C=C(NCCN2CCNCC2)C1`, which growth inhibition is on record?
Its growth inhibition is 9.46%.

What about the inhibition of the same compound?
The inhibition was 32.9% (inactive).

With `O=C(NC1(C(F)(F)F)NC(=O)N(Cc2cccnc2)C1=O)c1ccccc1Cl` (stereo unspecified) as the compound, how does the growth inhibition read?
Its growth inhibition is -9.52%.

And the inhibition?
Its inhibition is 12.7% (inactive).

For `Cc1nnc(SCC(=O)N2CCN(c3ccccc3)CC2)n1-c1ccccc1`, which growth inhibition is on record?
The growth inhibition was -9.52%.

What about the inhibition of the same compound?
Its inhibition is 1.9% (inactive).

For `COC(=O)c1ccc(Sc2ccc(F)cc2)c(N)c1`, which growth inhibition is on record?
The growth inhibition was 27%.

What about the inhibition of the same compound?
The inhibition was 23.2% (inactive).

For `COc1cc(OC)nc(NC(=O)CCl)n1`, which growth inhibition is on record?
Its growth inhibition is -16.7%.

What about the inhibition of the same compound?
Its inhibition is 3.82% (inactive).

With `COc1ccc(-c2cc(C(=O)NCc3ccco3)no2)cc1OC` as the compound, how does the growth inhibition read?
Its growth inhibition is 2.7%.

What about the inhibition of the same compound?
Its inhibition is 19.9% (inactive).

For `O=c1[nH]c2c(c(=O)n1Cc1ccccc1)CCC2`, which growth inhibition is on record?
Its growth inhibition is 10.8%.

And the inhibition?
The inhibition was 17.1% (inactive).

With `O=C(c1cc2sccc2n1Cc1ccc(F)cc1)N1CCc2ccccc21` as the compound, how does the growth inhibition read?
The growth inhibition was 13.5%.

And the inhibition?
Its inhibition is 26.8% (inactive).

What does the source list for `CCSC1(SCC)N=C(N)C2(C#N)C(c3ccccc3)NC(C)=CC12C#N` (stereo unspecified)?
growth inhibition: -8.11%; inhibition: -35% (inactive)

With `O=C(CSc1nnc(-c2cccnc2)n1CCc1ccccc1)NCc1ccccc1` as the compound, how does the inhibition read?
Its inhibition is -28.6% (inactive).

What does the source list for `Cc1ccc(S(=O)(=O)c2c(COC(=O)c3cccc(Cl)c3)c(-c3ccccc3)nn2C)cc1`?
growth inhibition: 12.1%; inhibition: 35.8% (inactive)

Which growth inhibition does the source give for `COC(=O)C1=C(C)Nc2ncnn2C1c1cccnc1` (stereo unspecified) here?
Its growth inhibition is 10%.

What about the inhibition of the same compound?
The inhibition was 1.7% (inactive).

Which growth inhibition does the source give for `Cc1cc(-n2nc(C)cc2C)n2nc(C)c(-c3ccccc3)c2n1` here?
The growth inhibition was -28.6%.

And the inhibition?
The inhibition was -42.8% (inactive).

For `N=c1c2c3c(sc2ncn1CCCN1CCOCC1)CCCCC3`, which growth inhibition is on record?
The growth inhibition was 3.7%.

What about the inhibition of the same compound?
Its inhibition is 23% (inactive).

What does the source list for `Cc1ccnc(NC(=O)c2ccc(NC(=O)c3ccco3)cc2)c1`?
growth inhibition: -8.33%; inhibition: 8.24% (inactive)

Which growth inhibition does the source give for `Cc1ccc(S(=O)(=O)c2nc(NCCCn3ccnc3)sc2Cl)cc1` here?
Its growth inhibition is 15.9%.

What about the inhibition of the same compound?
The inhibition was 26% (inactive).

With `CC(C)(C)NC(=O)c1cc(NC(=O)c2ccco2)cc(NC(=O)c2ccco2)c1` as the compound, how does the inhibition read?
Its inhibition is 11.3% (inactive).

With `Cc1ccc(-c2nnn(CC(=O)N(CCO)C(C(=O)NC(C)(C)C)c3ccncc3)n2)cc1` (stereo unspecified) as the compound, how does the growth inhibition read?
Its growth inhibition is 14.8%.

What about the inhibition of the same compound?
Its inhibition is 23.7% (inactive).

What does the source list for `O=C(Nc1nc2ccc(S(=O)(=O)N3CCCC3)cc2s1)C1CCCO1` (stereo unspecified)?
growth inhibition: -18.2%; inhibition: 18.6% (inactive)

With `Cc1ccc2c(CSc3nncs3)cc(=O)oc2c1` as the compound, how does the growth inhibition read?
The growth inhibition was -14.7%.

And the inhibition?
The inhibition was -21.6% (inactive).

For `CC(C)(C)n1nnnc1C(c1ccc(Cl)cc1)N1CCSCC1` (stereo unspecified), which growth inhibition is on record?
The growth inhibition was -17.4%.

What about the inhibition of the same compound?
The inhibition was 13.7% (inactive).

Which results are given for `Cc1ccc(C(=O)Nc2ccccc2C(=O)NC2CCCCC2)cc1S(=O)(=O)N1CCOCC1`?
growth inhibition: -23.3%; inhibition: 29% (inactive)
